High-throughput results deposited in PubChem BioAssay by Johns Hopkins Ion Channel Center.
TRPC4 block – inhibitors of mouse TRPC4 channel, primary screen, Fluo4 calcium, HEK293 TRPC4beta/mu-opioid cells; Short transient receptor potential channel 4 (Mus musculus), Q9QUQ5; DAMGO-evoked Fluo4 calcium flux; hits give low values; B-score at 10 µM; 0.39% of 300,000 active;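 active means B-score over 3 SD under the library average, no early fluorescence shift, positive overall ratio signal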
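Assay system: HEK293 cells with stable TRPC4beta plus mu-opioid receptor expression. Dosing: single dose. Measured by: Fluo4 Ca2+ flux fluorescence. Also added: DAMGO in two steps, submaximal then maximal. Read-out: B score from integrated Fluo4 fluorescence ratio.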
TRPC4 PAM – positive allosteric modulators of TRPC4, primary screen, cell-based, mouse TRPC4beta, HEK293 mu-opioid, Fluo-4 calcium. Short transient receptor potential channel 4 (Mus musculus), Q9QUQ5. DAMGO EC20, Fluo-4 Ca2+ flux; hits give high values. 0.42% of 310,000 active. B-score at 10 µM;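 active means B-score of calcium response area above 5 SD of library B-scores, with initial fluorescence ratio within 5 SD of library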
TRPC4 act – activators of mouse TRPC4 channel, primary screen, Fluo4 calcium, HEK293 TRPC4beta/mu-opioid cells; Short transient receptor potential channel 4 (Mus musculus), Q9QUQ5; Fluo4 calcium fluorescence; hits give high values; B-score at 10 µM; 0.49% of 310,000 active;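 active means B-score above 5 SD of library B-scores, and initial fluorescence ratio not above library mean plus 5 SD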;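 further: positive B-score marks a calcium rise read as TRPC4 activation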
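Incubation: 45 min room-temperature Fluo4 loading, 110 s read / System: HEK293 cells stably co-expressing mouse TRPC4beta and mu-opioid receptor / Signal: Fluo4 fluorescence, kinetic / Control set: buffer (low) and maximal DAMGO (high) / Measure: integrated baseline-normalised fluorescence ratio, converted to per-well B score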
TRPC6 activator – mouse TRPC6 channel activators, primary screen, cell-based, HEK293, membrane potential dye. B-score at 10 µM. AID 2550, 2010. HEK293-TRPC6 membrane potential dye fluorescence; hits give high values. Short transient receptor potential channel 6 (Mus musculus), Q61143. 0.13% of 310,000 active;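 active means B-score of the integrated fluorescence ratio above library mean plus 3 SD, and starting fluorescence ratio within library mean plus 5 SD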;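 further: higher score means more depolarization so channel activation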
TRPC6 inh – mouse TRPC6 channel inhibitors, primary screen, cell-based, HEK293, membrane potential dye | ACh-evoked depolarization; hits give low values | B-score at 10 µM | 1.1% of 310,000 active;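 active means B-score under library mean minus 3 SD, initial fluorescence not abnormally high, positive integrated signal ratio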;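 further: B-score derived from integrated fluorescence ratio over the kinetic read; more negative B-score means stronger inhibition of depolarization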
TRPC4 spec 2 – second selectivity test of TRPC6 inhibitors: effect on mouse TRPC4 | AID 2776 | HEK293 TRPC4/MOR, membrane potential dye fluorescence; channel activated by saturating DAMGO dose | 42% of 920 active | inhibition, % at 10 µM | shares compounds with TRPC6 inh;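 active means compounds whose fluorescence signal differed from control wells by over 3 SD, either direction, in both duplicate plates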
TRPC4 spec – mouse TRPC4 modulation by TRPC6 hits, confirmation, selectivity assay for TRPC6 inhibitor project, cell-based, HEK293 TRPC4/mu-opioid, membrane potential dye; shares compounds with TRPC6 inh; membrane potential fluorescence; activity change, negative = inhibition, % at 10 µM; 61% of 920 active; AID 2777, 2010;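 active means rise or fall in signal beyond 3 SD of buffer-only wells in both replicate plates, either sign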;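 further: integrated kinetic ratio of fluorescence range over baseline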
HEK293 MPD ctr 2-1 – nonspecific membrane potential effects, parental HEK293, confirmation, counter-screen for TRPC6 inhibitor project, cell-based, second counter screen; parental HEK293 membrane potential dye fluorescence; maximal acetylcholine challenge after compound addition; shares compounds with TRPC6 inh; 31% of 920 active; AID 2779, 2010; signal change vs control, % at 10 µM;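 active means membrane potential signal moving either way by over 3 SD of the maximum-effect control, in both duplicate plates, meaning non-specific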
HEK293 MPD ctr-1 – membrane potential modulation in parental HEK293, confirmation, counter-screen for TRPC6 inhibitor project, cell-based. shares compounds with TRPC6 inh. parental HEK293 membrane potential dye fluorescence. membrane potential signal change, % at 10 µM. 60% of 920 active. AID 2780, 2010;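 active means membrane potential signal shifting up or down by more than 3 SD of buffer-only wells, on both duplicate plates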
HEK293 MPD ctr-2 – parental HEK293 membrane potential modulation, confirmation, counter-screen for TRPC6 modulator project, cell-based; shares compounds with TRPC6 inh; membrane potential dye fluorescence; membrane potential signal change, % at 10 µM; 51% of 2,400 active; AID 488924, 2010;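 active means membrane potential signal moves up or down beyond 5 SD from buffer-only wells, on both duplicate plates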
HEK293 MPD ctr 2-2 – second counter-screen for TRPC6 modulators: effect in parental HEK293 cells; 14% of 2,400 active; shares compounds with TRPC6 inh; inhibition, % at 10 µM; membrane potential dye fluorescence; after compound, maximal acetylcholine stimulation; AID 488926;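 active means membrane potential signal drops by more than 5 SD from the mean control signal, in both duplicate plates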
TRPC4 ctr mod – TRPC4 modulation by TRPC6 hit compounds, confirmation, selectivity assay for TRPC6 modulator project, cell-based, HEK293 TRPC4/mu-opioid, membrane potential dye, mouse; shares compounds with TRPC6 inh; membrane potential fluorescence; percent change from control (negative = decrease, positive = increase), % at 10 µM; 69% of 2,400 active; AID 488927, 2010;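 active means membrane potential signal moved up or down beyond 5 SD of buffer control wells, in both duplicate plates, actives on both sides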
TRPC4/MOR inh 2 – second check of whether TRPC6 modulators also affect mouse TRPC4; inhibition, % at 10 µM; HEK293 TRPC4/mu-opioid, membrane potential dye fluorescence; stimulated with maximal-effect DAMGO; shares compounds with TRPC6 inh; 55% of 2,400 active;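 active means drop in membrane potential signal beyond 5 SD of the control wells in both duplicate plates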;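 further: TRPC4 counter screen for TRPC6 hits run under conditions tuned for TRPC6 not TRPC4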
TRPC6 inh conf – mouse TRPC6 channel inhibitors, confirmation, HEK293 cells, membrane potential dye, duplicate | inhibition, % at 10 µM | shares compounds with TRPC6 inh | ACh-evoked depolarization | 43% of 3,300 active;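 active means fluorescence ratio falls more than 5 SD below the full-stimulation control mean, in both duplicate runs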;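 further: integrated fluorescence ratio of peak minus minimum over baseline after agonist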
TRPC6 act confirm – mouse TRPC6 channel activators, confirmation, HEK293 cells, membrane potential dye, duplicate; shares compounds with TRPC6 inh; HEK293-TRPC6 membrane potential dye fluorescence, FDSS; activation, % at 10 µM; 11% of 2,800 active; AID 488961, 2010;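 active means ratio signal rise beyond 5 SD above unstimulated control wells' mean, seen in both duplicate runs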
Hits are given with their value. Most compounds without a hit are left out; they make up all but 2.3% or so of the library.

Screening CCCn1nnnc1NCc1ccccc1Cl returned TRPC4 block inactive, TRPC4 PAM inactive, TRPC4 act inactive, TRPC6 activator inactive and TRPC6 inh inactive.
For CCCCCCCn1c(=N)n(CC(O)c2ccco2)c2ccccc21 (centres undefined) the results were TRPC4 block inactive, TRPC4 PAM inactive, TRPC4 act inactive, TRPC6 activator inactive, TRPC6 inh -5.4, HEK293 MPD ctr-2 235%, HEK293 MPD ctr 2-2 inactive, TRPC4 ctr mod 44%, TRPC4/MOR inh 2 93% and TRPC6 inh conf 70%.
COc1cc(/C=C2\SC(=S)N(NS(=O)(=O)c3ccccc3)C2=O)ccc1O was read as TRPC4 block inactive, TRPC4 PAM inactive, TRPC4 act inactive, TRPC6 activator 15, TRPC6 inh inactive, HEK293 MPD ctr-2 490%, HEK293 MPD ctr 2-2 74%, TRPC4 ctr mod 64%, TRPC4/MOR inh 2 inactive, TRPC6 inh conf inactive and TRPC6 act confirm 57%.
`COc1ccc(S(=O)(=O)N2CCC(NC(=O)c3cccnc3)CC2)cc1` gave TRPC4 block inactive, TRPC4 PAM inactive, TRPC4 act inactive, TRPC6 activator inactive and TRPC6 inh inactive.
COc1ccc(OC)c2c(C)cc(C)nc12 was read as TRPC4 block inactive, TRPC4 PAM inactive, TRPC4 act inactive, TRPC6 activator inactive and TRPC6 inh inactive.
CC(C)Oc1ccc(C(=O)Nc2ccc(N3CCCCC3)cc2)cc1 was read as TRPC4 block inactive, TRPC4 PAM inactive, TRPC4 act inactive, TRPC6 activator inactive, TRPC6 inh -5.9, HEK293 MPD ctr-2 inactive, HEK293 MPD ctr 2-2 inactive, TRPC4 ctr mod inactive, TRPC4/MOR inh 2 inactive, TRPC6 inh conf inactive and TRPC6 act confirm inactive.
Cc1ccc(/C=c2\sc3n(c2=O)CN(c2ccc(Br)cc2)CN=3)o1 was read as TRPC4 block inactive, TRPC4 PAM inactive, TRPC4 act inactive, TRPC6 activator inactive, TRPC6 inh -5.6, HEK293 MPD ctr-2 inactive, HEK293 MPD ctr 2-2 inactive, TRPC4 ctr mod inactive, TRPC4/MOR inh 2 inactive, TRPC6 inh conf inactive and TRPC6 act confirm inactive.
For Cn1nc(C(C)(C)C)cc1C(=O)Nc1nc2c(s1)C(=O)CC(C)(C)C2 the results were TRPC4 block inactive, TRPC4 PAM inactive, TRPC4 act inactive, TRPC6 activator inactive, TRPC6 inh -5.03, HEK293 MPD ctr-2 inactive, HEK293 MPD ctr 2-2 inactive, TRPC4 ctr mod inactive, TRPC4/MOR inh 2 inactive and TRPC6 inh conf inactive.
`COc1ccc(C(=O)COC(=O)CCNS(=O)(=O)c2ccccc2)c(OC)c1` gave TRPC4 block inactive, TRPC4 PAM inactive, TRPC4 act inactive, TRPC6 activator inactive and TRPC6 inh inactive.
Screening CN1CCN(CC(O)(c2ccc(Cl)cc2)c2ccc(Cl)cc2)CC1 returned TRPC4 block inactive, TRPC4 PAM inactive, TRPC4 act inactive, TRPC6 activator inactive, TRPC6 inh -7.3, TRPC4 spec 2 inactive, TRPC4 spec 4.3%, HEK293 MPD ctr 2-1 inactive, HEK293 MPD ctr-1 1.8%, TRPC6 inh conf inactive and TRPC6 act confirm inactive.
Cc1noc(NS(=O)(=O)c2ccc(NC(=O)C(F)(F)C(F)(F)C(F)(F)F)cc2)c1C was read as TRPC4 block inactive, TRPC4 PAM inactive, TRPC4 act inactive, TRPC6 activator inactive and TRPC6 inh inactive.
`COc1cccc(/C=N\NS(=O)(=O)c2ccccc2)c1OC` gave TRPC4 block inactive, TRPC4 PAM inactive, TRPC4 act inactive, TRPC6 activator inactive and TRPC6 inh inactive.
`CCN(CC)CCCOC(=O)C(c1ccccc1)c1ccccc1` gave TRPC4 block inactive, TRPC4 PAM inactive, TRPC4 act inactive, TRPC6 activator inactive, TRPC6 inh -7.2, TRPC4 spec 2 inactive, TRPC4 spec 9.6%, HEK293 MPD ctr 2-1 inactive, HEK293 MPD ctr-1 12% and TRPC6 inh conf 61%.
For CCN1CCN(C2=C(NS(=O)(=O)c3ccc(NC(C)=O)cc3)C(=O)c3ccccc3C2=O)CC1 the results were TRPC4 block inactive, TRPC4 PAM inactive, TRPC4 act inactive, TRPC6 activator inactive and TRPC6 inh inactive.
`O=C(CN1C(=O)S/C(=C\c2ccccc2F)C1=O)NC1C=CS(=O)(=O)C1` (centres undefined) gave TRPC4 block inactive, TRPC4 PAM inactive, TRPC4 act inactive, TRPC6 activator inactive and TRPC6 inh inactive.
